Screening data: PubChem, Broad Institute
S100A4 MyoIIA = inhibitors of human S100A4 binding to myosin IIA peptide; inhibition, % at 10.7 µM; AID 652163; 360,000 compounds, 0.14% hits; S100A4/TAMRA-MyoIIA peptide fluorescence polarization;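 active = mean inhibition of at least 70% across replicates, with every replicate also reaching that level; inconclusive = mean inhibition reaches 70% but some replicates fall short; inactive = mean inhibition below 70%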
Target sequence (P26447 whole entry, looked up): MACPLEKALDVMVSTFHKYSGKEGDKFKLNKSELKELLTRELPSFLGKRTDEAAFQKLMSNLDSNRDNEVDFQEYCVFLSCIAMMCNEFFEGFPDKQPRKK
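Test system: S100A4 monomer protein; Medium: HEPES pH 7.2 with CaCl2, KCl, NaCl, DTT, Triton; Probe or stimulus: TAMRA-labelled myosin IIA heavy-chain peptide probe, 5 nM; Doses: one dose per compound; Times: polarization read 5 min after assay mix addition, stable 5–60 min; Benchmarks: neutral control DMSO, positive control TFP.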
CaV13 ICDI inh = Primary screen for inhibitors of IQ motif and Ca2+-dependent inactivation inhibitor domain binding in CACNA1D, Förster resonance energy transfer in living cells, …; inhibition, % at 12.3 µM; HEK cells, CFP/YFP FRET ICDI-IQ, plate reader, 10 min; percent FRET-ratio fall versus neutral wells; AID 743397; 340,000 compounds, 0.098% hits;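 active = mean replicate inhibition of at least 30% and at least 1% of replicates passing that level; inconclusive = only one of the two criteria is met; inactive = neither criterion is met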
SIRT5 block = inhibitors of human sirtuin-5 desuccinylase | Purified SirT5, succinyl-peptide AMC, trypsin-coupled fluorescence | inhibition, % at 15 µM | Q9NXA8 | AID 652115 | 330,000 compounds, 1.1% hits; in the data active = inhibition above about 15%; inconclusive = no clear call, values can overlap the other calls
Target sequence (Q9NXA8 whole entry, looked up): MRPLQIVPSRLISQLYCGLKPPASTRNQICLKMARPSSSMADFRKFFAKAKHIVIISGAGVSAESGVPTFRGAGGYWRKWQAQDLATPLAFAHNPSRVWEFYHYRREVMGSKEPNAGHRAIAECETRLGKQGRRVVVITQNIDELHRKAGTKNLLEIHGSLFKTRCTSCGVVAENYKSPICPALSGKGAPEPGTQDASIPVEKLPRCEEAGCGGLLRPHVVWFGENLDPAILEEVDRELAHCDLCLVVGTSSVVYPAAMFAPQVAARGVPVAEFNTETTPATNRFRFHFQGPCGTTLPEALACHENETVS
DENV2 CPE = inhibitors of DENV2 cytopathic effect. CPE inhibition, % at 9.99 µM. 350,000 compounds, 1.7% hits. AID 651640. DENV2-infected cells, cytopathic effect rescue, plate reader; in the data active = CPE inhibition above about 20%, passing the limit was not always enough; inconclusive = no clear call, values can overlap the other calls; tested in BHK-21 cells
AF4-AF9 inh = blocks AF4 peptide binding to human AF9 | P42568 | AlphaScreen, biotin-AF4 peptide binding to FLAG-AF9 | inhibition, % at 10 µM | 350,000 compounds, 0.47% hits | AID 651704;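 active = every replicate reaching a set inhibition limit, whatever the replicate mean, cut at about 25% in these data; inconclusive = mean inhibition reaches that limit but some replicates miss it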
A number is an active result; n = inactive; u = inconclusive; x = not tested or not shown; + = active, no number; ! = repeats disagree. An excerpt weighted towards active compounds, which were near 2.7% of everything screened.

SMILES	S100A4 MyoIIA	CaV13 ICDI inh	SIRT5 block	DENV2 CPE	AF4-AF9 inh
C[C@H](CO)N1C[C@H](C)[C@@H](CN(C)C(=O)Nc2cccc(F)c2)Oc2ncc(C3=CCCCC3)cc2C1=O	n	x	n	20	n
C[C@@H]1CCCCO[C@H](CN(C)C)[C@H](C)CN([C@H](C)CO)C(=O)c2cc(NC(=O)Nc3cccc4ccccc34)ccc2O1	n	x	n	74	n
Cc1ccc(S(=O)(=O)N(C)C[C@H]2OCCCC[C@H](C)Oc3ccc(NS(=O)(=O)c4ccccc4)cc3C(=O)N([C@@H](C)CO)C[C@H]2C)cc1	n	x	23.4	n	n
C[C@@H]1CN([C@@H](C)CO)C(=O)CCCn2cc(nn2)CO[C@H]1CN(C)C(=O)Nc1cccc2ccccc12	n	n	n	90.9!	n
COc1ccc(C2=NN(C(C#N)c3ccc(OC)cc3)C(c3ccccc3)C2)cc1 (configuration not stated)	n	n	n	n	29
CCCN1[C@H](C(=O)N(C)C)[C@@H](CO)[C@@H]2Cn3c(ccc(/C=C/c4ccccc4)c3=O)[C@@H]21	n	x	n	56	n
Cc1ccc(-n2c(Cc3ccccc3)n[nH]c2=S)c(C)c1	n	n	n	n	n
COc1ccccc1CN1CC(C(=O)NCc2nc3ccccc3n2C)CCC1=O (configuration not stated)	n	x	n	n	n
CO[C@H]1CN(C)C(=O)c2cc(NS(=O)(=O)CC(F)(F)F)ccc2OC[C@H](C)N(Cc2cccnc2)C[C@@H]1C	n	x	x	37	n
C/C=C/c1ccc([C@H]2[C@@H](CO)N(CC3CC3)C23CN(S(C)(=O)=O)C3)cc1	n	x	n	51	n
COc1ccc(N2c3ccccc3CN(Cc3ccccc3)CC2Cc2cc(OC)c(OC)c(OC)c2)cc1 (configuration not stated)	n	n	x	n	n
COc1ccc(C2=Nc3ccccc3N(C(=O)c3ccncc3)C2C(=O)NC(C)C)cc1 (configuration not stated)	n	n	n	59.5	n
O=C(CN1CCOCC1)NCC[C@H]1CC[C@H](NC(=O)Nc2ccccc2)[C@H](CO)O1	n	x	n	x	n
C[C@@H]1CN([C@H](C)CO)C(=O)c2cccc(NC(=O)C3CC3)c2O[C@H]1CN(C)S(=O)(=O)c1cccs1	n	x	n	34	n
C[C@H](O)C#Cc1cnc2c(c1)C(=O)N([C@@H](C)CO)C[C@H](C)[C@H](CN(C)C(=O)Cc1ccccn1)O2	n	x	n	n	n
CN1C(=O)N[C@@H]2c3ccccc3O[C@@]1(C)[C@@H]2CO	n	x	n	20	n
C[C@H](CO)N1C[C@H](C)[C@H](CN(C)Cc2ccc(C(F)(F)F)cc2)Oc2ccc(NC(=O)Nc3ccccc3)cc2CC1=O	n	x	n	25.3	n
CN(C)CCCN1c2ccccc2CCc2ccccc21	n	n	n	n	n
CCc1nc(SCc2ccc(Cl)cc2)n[nH]1	n	n	n	n	n
CNC[C@@H]1Oc2c(NC(=O)c3ccc(-c4nccs4)cc3)cccc2C(=O)N([C@H](C)CO)C[C@@H]1C	n	x	n	n	n
C[C@H]1CN([C@@H](C)CO)C(=O)c2cccc(NC(=O)c3nc4ccccc4s3)c2O[C@@H]1CN(C)C(=O)NC1CCCCC1	n	x	n	n	n
CC(C)C1Cc2ccccc2-c2[nH]c(=S)[nH]c(=O)c21 (configuration not stated)	n	n	n	72	n
FC(F)(F)c1cccnc1Oc1ccc(C2=NCCS2)cc1	n	n	n	68	n
O=C(Nc1ccc2nc3n(c(=O)c2c1)CCCC3)c1ccccc1F	n	n	n	39	n
C[C@H](CO)N1C[C@H](C)[C@H](CN(C)C(=O)Nc2ccc(F)cc2)Oc2c(NC(=O)c3nc4ccccc4s3)cccc2C1=O	n	x	n	31	n
C[C@@H]1CN([C@H](C)CO)C(=O)c2cc(NS(=O)(=O)c3cn(C)cn3)ccc2O[C@H]1CN(C)C(=O)Nc1ccccc1	n	n	23!	n	n
COC(=O)c1ccccc1-c1c2ccc(=N)cc-2oc2cc(N)ccc12	+	n	n	n	n
CCCCC1O[C@@H](C)[C@@H]2CN3CCc4c([nH]c5ccccc45)[C@@H]3C[C@@H]2N1C (some centres not stated)	n	n	n	u	x
